Experiment [1] is described as follows: inhibitors of TNFa-induced NFkB p65 translocation, primary screen, imaging, HUVEC, MLSMR starter and 10KST1 sets (AID 438;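 active means inhibition above 20% together with a positive visual image hit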;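 further: compound added about 3h40 before a 20 min TNFalpha stimulation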;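 on inhibition: signal is the nuclear over cytoplasmic p65 intensity ratio per well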). Conditions: HUVEC TNFa-induced p65 nuclear translocation; cell count: measured here: nuclei count (cytotoxicity indicator), at 2.08 µM; inhibition: at 2 µM, stronger effect = higher value, 0% TNFa-plus-vehicle, 100% no-TNFa wells.
Experiment [2] is described as follows: reduction of polyQ htt aggregates in cells – imaging, exon1htt(103Q)mCFP cells, high-content imaging, primary screen (AID 483;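 active means visual image review flags a hit and inhibition of aggregation exceeds 20%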;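 further: compound exposure lasted 3 days before fixation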;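 on nuclei count: percent of the per-plate median nuclei count of sample wells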). The conditions noted are these: exon1htt(103Q)mCFP cell line, aggregate imaging, at 2 µM; inhibition of aggregation: stronger effect = higher value; nuclei count: measured here: cell count, toxicity.
Experiment [3] can be described thus: endothelial E-selectin expression blockers – imaging, HUVEC, immunofluorescence, MLSMR starter and 10KST1 sets, primary screen (AID 487;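 active means visually confirmed hit in the image check and inhibition above 20%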;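 on inhibition: signal is fraction of cell area covered by stained E-selectin grains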;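 on nuclei count: 100% = median nuclei count of all wells on the same plate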). Conditions: HUVEC TNFalpha-induced E-selectin immunofluorescence imaging, at 2 µM; inhibition: stronger effect = higher value; nuclei count: measured here: cell number, toxicity.
Experiment [4] has as its target Voltage-gated potassium channel subunit beta-2 (Rattus norvegicus) (UniProt P62483). Kind of experiment: inhibitors of rat Kvbeta2 reductase activity – biochemical, NADPH fluorescence, primary screen (AID 622;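 active means fluorescence slope higher than the sample average by over 3 SD, cut at about -0.22 in these data, passing the limit was not always enough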;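 further: slope of raw intensity against log time taken from 70 to 1610 s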). The conditions noted are these: recombinant KvBeta, 4-cyanobenzaldehyde reduction, at 10 µM, stronger effect = higher value.
For experiment [5] the target is unchanged. Briefly: enhancers of rat Kvbeta2 NADPH turnover – biochemical, NADPH fluorescence, primary screen (AID 623).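 Further: fluorescence intensity change per second fitted from 20 to 320 s.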 The conditions noted are these: Recombinant KvBeta, NADPH fluorescence decrease slope, 10 min; at 10 µM; stronger effect = lower value.
Experiment [6] concerns the target Muscarinic acetylcholine receptor M4 (Homo sapiens) (UniProt P08173). Kind of experiment: M4-linked GIRK flux change, two-sided – cell-based, HEK293 M4/GIRK, thallium flux, BTC-AM, M4 allosteric agonist project, primary screen (AID 625;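 active means fluorescence slope after compound addition differing from the mean of all tested samples at 99.7% confidence, mostly higher but some lower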;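 further: thallium influx through GIRK channels coupled to M4 in HEK293 cells with BTC-AM dye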). Conditions: at 10 µM, actives lie on both sides. A digest of the protocol:
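Material – HEK293 cells with M4 receptor and GIRK channels · Buffer or medium – pH 7.3 thallium assay buffer · Doses – one dose, 10 µM final · Timing – cells overnight at 37 °C, BTC-AM loading 1 h, reads 2 min total · Measured by – kinetic fluorescence with BTC-AM dye · Controls – carbachol and DMSO controls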

Experiment [7] in a line: blockers of RIG-like receptor reporter activation – cell-based, Sendai virus stimulus, luciferase, 10K MLSCN set, TLR/RLR signaling modifier project, primary screen (AID 602276;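 active means inhibition at or above 50% at 10 µM; inactive means inhibition below 50%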;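 further: firefly luciferase from ISG56 promoter only with Renilla not read in this screen; 0% = Sendai virus plus DMSO and 100% = medium plus DMSO without virus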). The conditions noted are these: HEK293 RL24 IRF3 luciferase reporter, at 10 µM, stronger effect = higher value. For orientation: Reporter assays use an easily measured gene product as a stand-in for the process of interest.

A short description of experiment [8]: TLR3 IRF3 reporter activation blockers – cell-based, poly I:C stimulus, luciferase, 10K MLSCN set, primary screen (AID 602277;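 active means inhibition of the reporter signal at or above 50%; inactive means inhibition below 50%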). The conditions noted are these: HEK293-TLR3 RL24 IRF3 luciferase reporter, at 10 µM, stronger effect = higher value.

Experimental findings from PubChem BioAssay are described below.

Each structure is given as a SMILES string. The source made the active and inactive calls.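 How the source made its calls, unless noted: active means NADPH fluorescence slope more negative than the mean of all samples by about 3 SD, 99.7% confidence; inactive means the rest.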

Voltage-gated potassium channel subunit beta-2 (Rattus norvegicus), sequence (P62483 whole entry, looked up): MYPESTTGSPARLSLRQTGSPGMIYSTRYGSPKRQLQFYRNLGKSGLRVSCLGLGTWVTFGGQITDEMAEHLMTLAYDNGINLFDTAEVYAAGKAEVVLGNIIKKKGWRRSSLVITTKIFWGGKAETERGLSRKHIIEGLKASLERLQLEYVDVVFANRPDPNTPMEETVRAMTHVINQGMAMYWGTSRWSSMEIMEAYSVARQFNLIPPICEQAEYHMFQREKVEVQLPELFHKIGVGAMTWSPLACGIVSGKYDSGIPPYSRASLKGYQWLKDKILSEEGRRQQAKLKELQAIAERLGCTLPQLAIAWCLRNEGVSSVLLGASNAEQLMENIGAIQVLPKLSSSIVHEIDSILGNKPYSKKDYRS
Muscarinic acetylcholine receptor M4 (Homo sapiens), sequence (P08173 whole entry, looked up): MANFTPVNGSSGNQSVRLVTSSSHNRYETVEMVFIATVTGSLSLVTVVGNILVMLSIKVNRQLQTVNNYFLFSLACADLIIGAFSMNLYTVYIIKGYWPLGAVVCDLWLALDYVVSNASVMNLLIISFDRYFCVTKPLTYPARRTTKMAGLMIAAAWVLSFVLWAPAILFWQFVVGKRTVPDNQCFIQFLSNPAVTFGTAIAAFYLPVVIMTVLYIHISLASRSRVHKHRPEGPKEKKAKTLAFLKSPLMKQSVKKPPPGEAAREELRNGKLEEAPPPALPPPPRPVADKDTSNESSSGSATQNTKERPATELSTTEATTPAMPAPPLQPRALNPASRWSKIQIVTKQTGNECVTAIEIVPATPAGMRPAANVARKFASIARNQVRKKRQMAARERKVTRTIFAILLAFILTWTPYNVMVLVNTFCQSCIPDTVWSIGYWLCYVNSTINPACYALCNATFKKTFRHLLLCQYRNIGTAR

As for `O=C(C1CCN(S(=O)(=O)N2CCC3(CC2)OCCO3)CC1)N1CCOCC1`, the cell count in experiment [1] was 648. For the same molecule, the inhibition in experiment [1] was 14.8% (inactive); in experiment [3], 28.9% (inactive); in experiment [7] it was -6.46% (inactive); in experiment [8] it was -2.34% (inactive). Also, the inhibition of aggregation in experiment [2] was 17.5% (inactive). For the same molecule, the nuclei count in experiment [2] amounted to 89.1%; in experiment [3], 96.9%. The fluorescence slope in experiment [4] is -0.571 (inactive); in experiment [6], 0.00319 (inactive). In addition, in experiment [5], the NADPH fluorescence slope was -8.3e-05 (inactive).

As for `COC(=O)Nc1ccc(S(=O)(=O)N2CCN(c3ccc(F)cc3)CC2)cc1`, the cell count in experiment [1] stood at 381. The inhibition in experiment [1] is -3.7% (inactive); in experiment [3], -124% (inactive); in experiment [7], 6.88% (inactive); in experiment [8], 13.6% (inactive). Further, the inhibition of aggregation in experiment [2] is 12.1% (inactive). Further, the nuclei count worked out at 100% in experiment [2] and 123% in experiment [3]. Further, the values for the fluorescence slope in experiment [4] and in experiment [6] were -0.564 (inactive) and 0.00356 (inactive), respectively. Moreover, the NADPH fluorescence slope in experiment [5] was -0.000131 (inactive).

With `O=C(NCCCN1CCOCC1)C1CC(=O)N(CCc2ccccc2)C1` (centres undefined), in experiment [1], the cell count was determined as 295. Moreover, the inhibition in experiment [1] was -1% (inactive); in experiment [3] it was -88% (inactive); in experiment [7] it was 15.2% (inactive); in experiment [8], 22.3% (inactive). In experiment [2], the inhibition of aggregation is 0.4% (inactive). Moreover, the nuclei count in experiment [2] was determined as 104%; in experiment [3] it was 117%. The values for the fluorescence slope in experiment [4] and in experiment [6] were -0.545 (inactive) and 0.00479 (inactive), respectively. For the same molecule, the NADPH fluorescence slope in experiment [5] was 1.7e-05 (inactive).

For `CN(CC(O)COCc1cccs1)C1CCCCC1` (centres undefined), the cell count in experiment [1] came out at 305. Further, the inhibition in experiment [1] is 10.6% (inactive); in experiment [3], -5.5% (inactive); in experiment [7], 11.7% (inactive); in experiment [8], 17.5% (inactive). In addition, the inhibition of aggregation in experiment [2] is 1.5% (inactive). Besides, the nuclei count was 95.2% in experiment [2] and 105% in experiment [3]. The fluorescence slope is -0.448 (inactive) in experiment [4] and 0.00729 (inactive) in experiment [6]. The NADPH fluorescence slope in experiment [5] was -4.5e-05 (inactive).

With `Cc1cc(C)nc(N2CCC(C(=O)NCc3cccc(C(F)(F)F)c3)CC2)n1`, the cell count in experiment [1] turned out to be 441. The inhibition in experiment [1] was 7.1% (inactive); in experiment [3] it was 45.5% (inactive); in experiment [7], 11.9% (inactive); in experiment [8], 14% (inactive). The inhibition of aggregation in experiment [2] is -55.6% (inactive). Also, the figures for the nuclei count in experiment [2] and in experiment [3] were 85.9% and 85.1%, respectively. For the same molecule, the figures for the fluorescence slope in experiment [4] and in experiment [6] were -0.227 (inactive) and 0.00567 (inactive), respectively. In experiment [5], the NADPH fluorescence slope was -4.8e-06 (inactive).

On to `COC(=O)c1c(NC(=O)c2ccc(S(=O)(=O)N3CCOCC3)cc2)sc2c1CCN(C)C2`, for which the cell count in experiment [1] turned out to be 296. Further, the inhibition in experiment [1] was -9.1% (inactive); in experiment [3], -25.5% (inactive); in experiment [7], -9.85% (inactive); in experiment [8] it was 15.9% (inactive). Moreover, the inhibition of aggregation in experiment [2] is 3% (inactive). For the same molecule, the nuclei count in experiment [2] turned out to be 117%; in experiment [3], 114%. In addition, the fluorescence slope in experiment [4] was -0.483 (inactive); in experiment [6], 0.0054 (inactive). Moreover, the NADPH fluorescence slope in experiment [5] was -5.3e-05 (inactive).

Regarding `Cc1c(C(=O)OC(C)C)[nH]c2c1C(=O)CCC2`, the cell count in experiment [1] amounted to 437. Moreover, the inhibition in experiment [1] is -3.5% (inactive); in experiment [3], 54.6% (inactive); in experiment [7] it was -15.8% (inactive); in experiment [8], -50.8% (inactive). The inhibition of aggregation in experiment [2] was 15.4% (inactive). In addition, the values for the nuclei count in experiment [2] and in experiment [3] were 86.8% and 99%, respectively. For the same molecule, the fluorescence slope in experiment [4] was -0.592 (inactive); in experiment [6], 0.00589 (inactive). For the same molecule, the NADPH fluorescence slope in experiment [5] was -3.8e-05 (inactive).

`Cc1nc2ccc(NC(=O)N3CCOCC3)cc2s1`: the cell count in experiment [1] worked out at 416. The inhibition in experiment [1] was 0.5% (inactive); in experiment [3], -51% (inactive); in experiment [7], 10.7% (inactive); in experiment [8], 8.12% (inactive). Also, in experiment [2], the inhibition of aggregation was -0.3% (inactive). Further, the nuclei count in experiment [2] was 96.2%; in experiment [3] it was 109%. Moreover, the fluorescence slope was -0.497 (inactive) in experiment [4] and 0.00618 (inactive) in experiment [6]. Moreover, in experiment [5], the NADPH fluorescence slope is 8.6e-06 (inactive).

As to `O=C(CCCn1c(=O)c2sccc2n(CC(=O)NCc2ccco2)c1=O)NCc1ccco1`, the cell count in experiment [1] turned out to be 263. Also, the inhibition in experiment [1] was 2.8% (inactive); in experiment [3], -49.2% (inactive); in experiment [7], 13.9% (inactive); in experiment [8], 15% (inactive). In addition, the inhibition of aggregation in experiment [2] was -6.2% (inactive). In addition, the nuclei count was found to be 98.5% in experiment [2] and 117% in experiment [3]. Further, the fluorescence slope in experiment [4] was -0.567 (inactive); in experiment [6] it was 0.00613 (inactive). The NADPH fluorescence slope in experiment [5] is -5.7e-05 (inactive).

Turning to `CCOC(=O)CNC(=O)c1c(C)nn(-c2ccccc2)c1Cl`, in experiment [1], the cell count was determined as 389. Besides, the inhibition is 1.9% (inactive) in experiment [1], -152% (inactive) in experiment [3], -45.3% (inactive) in experiment [7] and 99.2% (active) in experiment [8]. Further, the inhibition of aggregation in experiment [2] was 0.1% (inactive). In addition, the nuclei count in experiment [2] stood at 56.2%; in experiment [3] it was 127%. In addition, the fluorescence slope in experiment [4] was -0.571 (inactive); in experiment [6] it was 0.00495 (inactive). Moreover, the NADPH fluorescence slope in experiment [5] was -5.1e-06 (inactive).

On to `Cc1cccc(NC(=O)c2cc3n(n2)C(C(F)(F)F)CC(c2ccc4c(c2)OCO4)N3)c1` (centres undefined), for which the cell count in experiment [1] is 555. Further, the inhibition in experiment [1] is -6.9% (inactive); in experiment [3], 45.8% (inactive); in experiment [7], 25.3% (inactive); in experiment [8] it was 25.4% (inactive). The inhibition of aggregation in experiment [2] was 0.5% (inactive). Also, the figures for the nuclei count in experiment [2] and in experiment [3] were 82.7% and 127%, respectively. Also, the fluorescence slope in experiment [4] is -0.546 (inactive); in experiment [6], 0.00563 (inactive). In experiment [5], the NADPH fluorescence slope is -3.2e-05 (inactive).

As for `CCOC(=O)c1ccc(NC(=O)N2CCN(CCc3ccccc3)CC2)cc1`, the cell count in experiment [1] worked out at 361. Also, the inhibition in experiment [1] was 2.5% (inactive); in experiment [3], 20.3% (inactive); in experiment [7], 6.1% (inactive); in experiment [8], -14.9% (inactive). For the same molecule, the inhibition of aggregation in experiment [2] is 18.6% (inactive). Moreover, the values for the nuclei count in experiment [2] and in experiment [3] were 84.1% and 75.8%, respectively. In addition, the fluorescence slope in experiment [4] was -0.475 (inactive); in experiment [6], 0.00422 (inactive). Besides, in experiment [5], the NADPH fluorescence slope was -4.1e-05 (inactive).

Turning to `Cc1ccc(S(=O)(=O)N2CCOCC2)cc1C(=O)OCC(=O)N1CCc2ccccc2C1`, the cell count in experiment [1] was found to be 538. The inhibition in experiment [1] is -12.2% (inactive); in experiment [3], -184% (inactive); in experiment [7] it was 4.57% (inactive); in experiment [8], 6.74% (inactive). The inhibition of aggregation in experiment [2] was 5.4% (inactive). For the same molecule, the nuclei count in experiment [2] was determined as 98.4%; in experiment [3], 132%. Besides, the results for the fluorescence slope in experiment [4] and in experiment [6] were -0.4 (inactive) and 0.00607 (inactive), respectively. Besides, the NADPH fluorescence slope in experiment [5] was 5.8e-06 (inactive).

Turning to `CSC1CCCCC1(O)CSc1nc2c(cc1C#N)CCCC2` (centres undefined), the cell count in experiment [1] was determined as 306. Besides, the inhibition was -7.4% (inactive) in experiment [1], -111% (inactive) in experiment [3], 21.3% (inactive) in experiment [7] and 13.8% (inactive) in experiment [8]. The inhibition of aggregation in experiment [2] is 9% (inactive). In addition, the nuclei count in experiment [2] came to 87%; in experiment [3] it was 78.9%. The fluorescence slope in experiment [4] was -0.411 (inactive); in experiment [6], 0.00633 (inactive). For the same molecule, the NADPH fluorescence slope in experiment [5] was 1e-05 (inactive).

By inhibition is commonly meant the relative decrease from the control value, in per cent.
